Results as given in ChEMBL document CHEMBL1154591, “Synthesis and in vitro microbiological evaluation of novel 4-aryl-5-isopropoxycarbonyl-6-methyl-3,4-dihydropyrimidinones” (2010).
In brackets after ≈: the same amount, converted by molar mass.

Key:
[1] = tested on: Aspergillus flavus; assay: Antifungal activity against Aspergillus flavus after 72 to 96 hrs by two fold serial dilution technique; assay type: functional
Outline: (§1)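 Twofold serial dilution in Sabouraud's dextrose broth. Compounds were taken up in DMSO as 1 mg/ml stocks, and 0.2 ml of stock was added to 1.8 ml of seeded broth for the first dilution, giving six dilutions. Seeded broth came from 24 h to 7-day Sabouraud's agar slant cultures, with a final inoculum of 1.1–1.5 × 10² cfu/ml. Tubes were incubated at 28 ± 1 °C for 72–96 h, and MIC was read visually. Broth-only and solvent controls were included.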

[2] = tested on: Staphylococcus aureus; assay: Antibacterial activity against Staphylococcus aureus after 24 hrs by two fold serial dilution technique; assay type: functional
Outline: (§2)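 Twofold serial broth dilution in nutrient broth. Compounds were taken up in DMSO as 1 mg/ml stocks, and 0.2 ml of stock was added to 1.8 ml of seeded broth for the first dilution, giving six dilutions in all. Seeded broth came from 24 h nutrient agar cultures, with a final inoculum of 10⁵ cfu/ml at pH 7.4 ± 0.2. Tubes were incubated at 37 ± 1 °C, and MIC was read visually after 24 h. Broth-only and solvent controls were included.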

[3] = tested on: Candida albicans; assay: Antifungal activity against Candida albicans after 72 to 96 hrs by two fold serial dilution technique; assay type: functional; outline: as §1
[4] = tested on: Salmonella typhi; assay: Antibacterial activity against Salmonella typhi after 24 hrs by two fold serial dilution technique; assay type: functional, Salmonella enterica subsp. enterica serovar Typhi; settings: Salmonella enterica
Outline: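 Twofold serial broth dilution in nutrient broth. Compounds dissolved in DMSO as 1 mg/ml stocks; 0.2 ml added to 1.8 ml seeded broth, then serially diluted to six dilutions. Inoculum from 24 h nutrient agar cultures, final 10⁵ cfu/ml, pH 7.4 ± 0.2. Incubated at 37 ± 1 °C; MIC read visually at 24 h. Seeded-broth and solvent controls; ciprofloxacin standard.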

[5] = tested on: Rhizopus; assay: Antifungal activity against Rhizopus after 72 to 96 hrs by two fold serial dilution technique; assay type: functional; outline: as §1
[6] = tested on: Mucor; assay: Antifungal activity against Mucor after 72 to 96 hrs by two fold serial dilution technique; assay type: functional; outline: as §1
[7] = tested on: Escherichia coli; assay: Antibacterial activity against Escherichia coli after 24 hrs by two fold serial dilution technique; assay type: functional; outline: as §2
[8] = tested on: Klebsiella pneumoniae; assay: Antibacterial activity against Klebsiella pneumoniae after 24 hrs by two fold serial dilution technique; assay type: functional; outline: as §2
[9] = tested on: Pseudomonas aeruginosa; assay: Antibacterial activity against Pseudomonas aeruginosa after 24 hrs by two fold serial dilution technique; assay type: functional; outline: as §2

SMILES | MIC [1] [µg/mL] | MIC [2] [µg/mL] | MIC [3] [µg/mL] | MIC [4] [µg/mL] | MIC [5] [µg/mL] | MIC [6] [µg/mL] | MIC [7] [µg/mL] | MIC [8] [µg/mL] | MIC [9] [µg/mL]
CC1=C(C(=O)OC(C)C)C(c2ccccc2)NC(=S)N1 (stereo not drawn) | 100 (≈ 344 µM) | 50 (≈ 172 µM) | 50 (≈ 172 µM) | 100 (≈ 344 µM) | 100 (≈ 344 µM) | 50 (≈ 172 µM) | 200 (≈ 689 µM) | 100 (≈ 344 µM) | 50 (≈ 172 µM)
CC1=C(C(=O)OC(C)C)C(c2ccccc2)NC(=O)N1 (stereo not drawn) | – | 200 (≈ 729 µM) | 100 (≈ 365 µM) | 200 (≈ 729 µM) | 200 (≈ 729 µM) | 200 (≈ 729 µM) | 200 (≈ 729 µM) | 200 (≈ 729 µM) | 100 (≈ 365 µM)
COc1ccc(C2NC(=O)NC(C)=C2C(=O)OC(C)C)cc1 (stereo not drawn) | 100 (≈ 329 µM) | 50 (≈ 164 µM) | 50 (≈ 164 µM) | 50 (≈ 164 µM) | 50 (≈ 164 µM) | 50 (≈ 164 µM) | 100 (≈ 329 µM) | 100 (≈ 329 µM) | 50 (≈ 164 µM)
CC1=C(C(=O)OC(C)C)C(c2ccc(C)cc2)NC(=O)N1 (stereo not drawn) | 200 (≈ 694 µM) | 100 (≈ 347 µM) | 50 (≈ 173 µM) | 100 (≈ 347 µM) | 50 (≈ 173 µM) | 50 (≈ 173 µM) | 100 (≈ 347 µM) | 100 (≈ 347 µM) | 50 (≈ 173 µM)
CC1=C(C(=O)OC(C)C)C(c2ccc(F)cc2)NC(=O)N1 (stereo not drawn) | 25 (≈ 85.5 µM) | 12.5 (≈ 42.8 µM) | 12.5 (≈ 42.8 µM) | 12.5 (≈ 42.8 µM) | 12.5 (≈ 42.8 µM) | 25 (≈ 85.5 µM) | 25 (≈ 85.5 µM) | 25 (≈ 85.5 µM) | 12.5 (≈ 42.8 µM)
CC1=C(C(=O)OC(C)C)C(c2ccc(Cl)cc2)NC(=O)N1 (stereo not drawn) | 100 (≈ 324 µM) | 25 (≈ 81 µM) | 25 (≈ 81 µM) | 25 (≈ 81 µM) | 25 (≈ 81 µM) | 50 (≈ 162 µM) | 50 (≈ 162 µM) | 50 (≈ 162 µM) | 25 (≈ 81 µM)
CC1=C(C(=O)OC(C)C)C(c2ccc([N+](=O)[O-])cc2)NC(=O)N1 (stereo not drawn) | 25 (≈ 78.3 µM) | 12.5 (≈ 39.1 µM) | 12.5 (≈ 39.1 µM) | 12.5 (≈ 39.1 µM) | 12.5 (≈ 39.1 µM) | 12.5 (≈ 39.1 µM) | 12.5 (≈ 39.1 µM) | 12.5 (≈ 39.1 µM) | 12.5 (≈ 39.1 µM)
CC1=C(C(=O)OC(C)C)C(c2ccccc2Cl)NC(=O)N1 (stereo not drawn) | 100 (≈ 324 µM) | 25 (≈ 81 µM) | 25 (≈ 81 µM) | 25 (≈ 81 µM) | 50 (≈ 162 µM) | 50 (≈ 162 µM) | 50 (≈ 162 µM) | 50 (≈ 162 µM) | 25 (≈ 81 µM)
C[C@@H]1[C@H](O)[C@@H](C)/C=C/C=C/C=C/C=C/C=C/C=C/C=C/[C@H](O[C@@H]2O[C@H](C)[C@@H](O)[C@H](N)[C@@H]2O)C[C@@H]2O[C@](O)(C[C@@H](O)C[C@@H](O)[C@H](O)CC[C@@H](O)C[C@@H](O)CC(=O)O[C@H]1C)C[C@H](O)[C@H]2C(=O)O [AMPHOTERICIN B] | 50 (≈ 54.1 µM) | – | 25 (≈ 27.1 µM) | – | 25 (≈ 27.1 µM) | 50 (≈ 54.1 µM) | – | – | –
O=C(O)c1cn(C2CC2)c2cc(N3CCNCC3)c(F)cc2c1=O [CIPROFLOXACIN] | – | – | – | 50 (≈ 151 µM) | – | – | 25 (≈ 75.4 µM) | 25 (≈ 75.4 µM) | –
